Published values of several laboratories.
Lines come from different studies, so protocols differ.
MTNR1A: Melatonin receptor type 1A (MTNR1A, Homo sapiens, UniProt P48039)
FLT3: Receptor-type tyrosine-protein kinase FLT3 (FLT3, Homo sapiens, UniProt P36888)
Tmem97: Sigma intracellular receptor 2 (Tmem97, Rattus norvegicus, UniProt Q5U3Y7)
CYP51: Sterol 14-alpha demethylase (CYP51, Trypanosoma cruzi, UniProt Q7Z1V1)
HTR2C: 5-hydroxytryptamine receptor 2C (HTR2C, Homo sapiens, UniProt P28335)
F2 trypsin-like site: Prothrombin, trypsin-like site (F2, Bos taurus, UniProt P00735)

Structure (SMILES)	target	test	conditions	quantity	value
COc1ccc2c(c1)N(Cc1cc(=O)c(OC)co1)CCO2	MTNR1A	cAMP, agonist, luciferase	–	EC50	0.56 nM
CC(C)Nc1ccnc(Nc2ccc(-c3ccccc3)cc2)n1	FLT3	enzyme activity, inhibitor	–	IC50	15000 nM
CCOC(=O)c1nc(N(C)CCc2cnccn2)ccc1Br	MTNR1A	cAMP, agonist, luciferase	–	EC50	29.4 nM
COc1cc2c(CCNC(C)=O)c[nH]c2cc1I	MTNR1A	cAMP, agonist, TR-FRET	–	EC50	6.61 nM
O=C(NCCN1CCCCC1)c1cc(Br)ccc1OCCF	Tmem97	ligand displacement, radioligand	cell membranes	Ki	10.2 nM
CC(C)(C)Nc1ccnc(Nc2cccc(-c3cccnc3)c2)n1	FLT3	enzyme activity, inhibitor	–	IC50	13 nM
O=C(Nc1ccc(Sc2ccc([N+](=O)[O-])cc2)cc1)O[C@H](Cn1ccnc1)c1ccc(Cl)cc1	CYP51	binding	–	Kd	162 nM
OC[C@@]12C[C@@H]1[C@@H](n1cnc3c(N[C@H](C4CCC4)C4CC4)nc(I)nc31)[C@H](O)[C@@H]2O	HTR2C	calcium signal, antagonist	–	Kb	288 nM
COc1cccc2c1CCN(C(=O)c1cc(=O)n(C)cc1Br)C2	MTNR1A	cAMP, agonist, luciferase	–	EC50	96.3 nM
CC(C)c1ccc(NC(=O)O[C@H](Cn2ccnc2)c2ccc(F)cc2)cc1	CYP51	binding	–	Kd	32 nM
COc1ccc2[nH]cc(CCNC(C)=O)c2c1I	MTNR1A	β-arrestin recruitment, agonist	–	EC50	52.5 nM
CCCCN1CCN(C2CCCCC2)CC1	Tmem97	ligand displacement, radioligand	cell membranes	Ki	65.2 nM
O=C(NCCCn1ccnc1)O[C@@H](Cn1ccnc1)c1ccc(F)cc1	CYP51	binding	–	Kd	87 nM
COc1ccc2ncn(CCNC(C)=O)c2c1	MTNR1A	GTPγS binding, agonist, radiometric	cell membranes	EC50	2190 nM
O=C(NCCN1CCCCC1)c1ccc(OCCF)c(Br)c1	Tmem97	ligand displacement, radioligand	cell membranes	Ki	42.8 nM
Cc1ccc(C(=O)Nc2ccc(Oc3cc4cnn(C)c4cc3-c3cn[nH]c3)c(F)c2)c(=O)n1-c1ccc(F)cc1	FLT3	enzyme activity, inhibitor, radiometric	–	IC50	31 nM
COC(=O)c1cc(Cn2ccc(C(C)=O)n2)c(C)s1	MTNR1A	cAMP, agonist, luciferase	–	EC50	74.9 nM
CCc1nc2cc(OCCCCN3CCC(c4cccc(Cl)c4Cl)CC3)ccc2s1	HTR2C	cell-free assay, radioligand	–	Ki	210 nM
COc1ccc2ccn(CCCCN3CCc4cc(OC)c(OC)cc4C3)c2c1	Tmem97	ligand displacement, radioligand	cell membranes	Ki	8.68 nM
c1ccc(N2CCCC(Nc3nccc(NC4CCCCC4)n3)C2)cc1 (stereo not drawn)	FLT3	enzyme activity, inhibitor	–	IC50	3260 nM
COC(=O)c1sc(N(C)Cc2ccc(OC)c(O)c2)nc1Cl	MTNR1A	cAMP, agonist, luciferase	–	EC50	14.5 nM

Structure (SMILES)	target	test	conditions	quantity	value
CC(C)(C)[C@H](NC(=O)[C@H](CCCNC(=N)N)NC(=O)Cc1ccc(CN)cc1)C(=O)N[C@@H](CCONC(=N)N)C(=O)NCc1ccc(C(=N)N)cc1	F2 trypsin-like site	enzyme activity, inhibitor	pH 8	Ki	13000 nM
CCC(=O)NC1Cc2ccccc2C(c2ccccc2)C1 (stereo not drawn)	MTNR1A	β-arrestin recruitment, agonist	–	EC50	759 nM
COc1ccc2c(ccn2CCCCN2Cc3cc(OC)c(OC)cc3C2)c1	Tmem97	ligand displacement, radioligand	cell membranes	Ki	8.91 nM
Nc1nc(NCc2ccc(Oc3ccccc3)cc2)nc(-c2c(F)cccc2CO)n1	MTNR1A	cell-free assay, radioligand	–	Ki	5900 nM
COCC(CNC(C)=O)c1cccc2ccc(OC)cc12 (stereo not drawn)	MTNR1A	β-arrestin recruitment, agonist	–	EC50	3.09 nM
CN(Cc1ccsc1)c1ccnc(Cl)c1	MTNR1A	cAMP, agonist, luciferase	–	EC50	2660 nM
Cc1cc(Nc2cc3ncccc3c(N[C@@H]3C[C@H]4CC[C@@H](C3)N4CCC#N)n2)n[nH]1	Ephrin type-B receptor 6 (EPHB6, Homo sapiens, UniProt O15197)	binding, competition with immobilised ligand	–	Kd	2000 nM
COc1ccc2c(c1)N(Cc1cccc3[nH]ccc13)CCO2	MTNR1A	cAMP, agonist, luciferase	–	EC50	20.8 nM
CC(C)Nc1ccnc(Nc2cccc(C(C)(C)C)c2)n1	FLT3	enzyme activity, inhibitor	–	IC50	17200 nM
CC(C)(C)[C@H](NC(=O)[C@H](CCONC(=N)N)NC(=O)Cc1ccc(CNC(=N)N)cc1)C(=O)N[C@@H](CCCCN)C(=O)NCc1ccc(C(=N)N)cc1	F2 trypsin-like site	enzyme activity, inhibitor	pH 8	Ki	61000 nM
c1ccc(-c2ccc(Nc3nccc(NC4CCCCC4)n3)cc2)nc1	FLT3	enzyme activity, inhibitor	–	IC50	1880 nM
CC(C)(C)[C@H](NC(=O)[C@H](CCCNC(=N)N)NC(=O)Cc1ccc(CNC(=N)N)cc1)C(=O)N[C@@H](CCONC(=N)N)C(=O)NCc1ccc(C(=N)N)cc1	F2 trypsin-like site	enzyme activity, inhibitor	pH 8	Ki	9600 nM
c1cc(Nc2nccc(NC3CCCCC3)n2)cc(C2CC2)c1	FLT3	enzyme activity, inhibitor	–	IC50	2590 nM
O=C(NCCc1cccc2ccccc12)C1CCC1	MTNR1A	β-arrestin recruitment, agonist	–	EC50	288 nM
COc1cccc2c1CCN(C(=O)c1c[nH]nc1-c1ccc(Cl)s1)C2	MTNR1A	cAMP, agonist, luciferase	–	EC50	76.3 nM
c1cncc(-c2cccc(Nc3nccc(NC4CCCC4)n3)c2)c1	FLT3	enzyme activity, inhibitor	–	IC50	13 nM
COc1cc2c(CCNC(C)=O)c(I)[nH]c2cc1[N+](=O)[O-]	MTNR1A	GTPγS binding, agonist, radiometric	cell membranes	EC50	20.9 nM
O=C(O[C@H](Cn1ccnc1)c1ccccc1)c1ccc(-c2ccccc2)cc1	CYP51	binding	–	Kd	46 nM
Cc1cc2nc3c(=O)[nH]c(=O)nc-3n(C[C@H](O)[C@H](O)[C@H](O)COP(=O)(O)OP(=O)(O)OC[C@H]3O[C@@H](n4cnc5c(N)ncnc54)[C@H](O)[C@@H]3O)c2cc1C	DNA topoisomerase 2-alpha (TOP2A, Homo sapiens, UniProt P11388)	binding	lysate	Kd	141 nM
COC(=O)c1cccc(-c2cccc(Nc3nccc(NC4CCCCC4)n3)c2)c1	FLT3	enzyme activity, inhibitor	–	IC50	13300 nM
Cc1cnc(-c2ccc(-c3ccc(NC(=O)Nc4c(F)cc(F)cc4F)cc3F)c3c2C(=O)NC3)[nH]1	Aurora kinase A (AURKA, Homo sapiens, UniProt O14965)	binding, competition with immobilised ligand	–	Kd	2.9 nM
